Assay results from ChEMBL document CHEMBL1132370, “8,11-dihydroxy-6-[(aminoalkyl)amino]-7H-benzo[e]perimidin-7-ones with activity in multidrug-resistant cell lines: synthesis and antitumor evaluation” (J Med Chem, 1999).
Where “and” joins values, the source holds several entries; their conditions need not be identical. Equal entries are not always repeated.

Key:
[1] = test system: HT-29; test: Effect of compound as percent survival at dose of 100n g/mL on HT-29 cell line after 72 hours; type: functional, Homo sapiens
Outline: (§1)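 HT29 or mitoxantrone-resistant HT29/Mx monolayers grown in McCoy's 5A with 10% FBS and 1% 1 M Hepes at 37 °C, 5% CO2. Cells exposed to drug for 72 h. Survival measured by cell counting and given as percent of untreated control.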

[2] = test system: HT-29; test: Percent inhibition at G1 phase of cell cycle at a dose of 100n g/mL after 72 hours of induction in HT-29/Mx cell line; type: functional, Homo sapiens
Outline: (§2)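 HT29 or HT29/Mx cells were treated for 72 h, then fixed in 70% ice-cold ethanol. Cells were stained with PBS containing 30 μg/mL propidium iodide and 66 units/mL RNase A, and DNA content was measured by flow cytometry on at least 10^4 cells to give G1, S and G2/M fractions.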

[3] = test system: HT-29; test: Percent inhibition at G1 phase of cell cycle at a dose of 20 ng/mL after 72 hours of induction in HT-29/Mx cell line; type: functional; conditions: Homo sapiens, HT-29, 72 h; outline: as §2
[4] = test system: HT-29; test: Percent inhibition at S phase of cell cycle at a dose of 100n g/mL after 72 hours of induction in HT-29/Mx cell line; type: functional, Homo sapiens
Outline: (§3)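 HT29 and mitoxantrone-resistant HT29/Mx colon adenocarcinoma monolayers in McCoy's 5A with 10% FBS and 1% 1 M Hepes, 37 °C, 5% CO2. Drug exposure 72 h. Cells then fixed in 70% ice-cold ethanol, washed twice and resuspended in PBS with 30 μg/mL propidium iodide and 66 units/mL RNase A. At least 10^4 cells per sample read for DNA content by flow cytometry. G1/S/G2M fractions reported as percentages.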

[5] = test system: HT-29; test: Effect of compound as percent survival at dose of 100n g/mL on HT-29/Mx cell line after 72 hours; type: functional, Homo sapiens; outline: as §1
[6] = test system: HT-29; test: Effect of compound as percent survival at dose of 10 ng/mL on HT-29/Mx cell line after 72 hours; type: functional; conditions: Homo sapiens, HT-29, 72 h; read-out: Survival; outline: as §1
[7] = test system: HT-29; test: Percent inhibition at G2/M phase of cell cycle at a dose of 100n g/mL after 72 hours of induction in HT-29 cell line; type: functional, Homo sapiens; outline: as §2
[8] = test system: HT-29; test: Percent inhibition at S phase of cell cycle at a dose of 100n g/mL after 72 hours of induction in HT-29 cell line; type: functional, Homo sapiens; outline: as §3
[9] = test system: L1210; test: Compound was tested in vitro for cytotoxicity against L1210 murine cell line (48 hr exposure to compound); type: functional, cell-based; conditions: Mus musculus, L1210, 48 h
Outline: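 L1210 cells were grown in RPMI 1640 with 5% FBS, 37 °C, 5% CO2, and exposed to drug for 48 h. Growth was read by Lowry cellular protein. IC50 is the concentration giving 50% growth inhibition, reported as the mean of at least three independent experiments ± SEM.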

[10] = test system: Mus musculus; test: In vivo antileukemic activity towards P388 Murine Leukemia at a dose of 1.0 mg/kg, expressed as body weight change; type: functional
[11] = test system: Mus musculus; test: Long-term survivors when compound was tested for in vivo antileukemic activity towards P388 Murine Leukemia at dose of 10.0 mg/kg tested in 12 animals; type: functional
[12] = test system: Mus musculus; test: Long-term survivors when compound was tested for in vivo antileukemic activity towards P388 Murine Leukemia at dose of 2.5 mg/kg tested in 12 animals; type: functional
[13] = test system: Mus musculus; test: Long-term survivors when compound was tested for in vivo antileukemic activity towards P388 Murine Leukemia at dose of 22.5 mg/kg tested in 6 animals; type: functional
[14] = test system: Mus musculus; test: In vivo antileukemic activity towards P388 Murine Leukemia at a dose of 10.0 mg/kg; type: functional
[15] = test system: Mus musculus; test: Long-term survivors when compound was tested for in vivo antileukemic activity towards P388 Murine Leukemia at dose of 1.0 mg/kg tested in 12 animals; type: functional
[16] = test system: Mus musculus; test: In vivo antileukemic activity towards P388 Murine Leukemia at a dose of 22.5 mg/kg; type: functional
[17] = test system: Mus musculus; test: In vivo antileukemic activity towards P388 Murine Leukemia at a dose of 35.0 mg/kg; type: functional
[18] = test system: Mus musculus; test: In vivo antileukemic activity towards P388 Murine Leukemia at a dose of 5.0 mg/kg; type: functional
[19] = test system: Mus musculus; test: Toxic deaths at dose of 10 mg/kg (i.v.) to nude mice bearing sc Human ovarian carcinoma tumor Xenografts tested in 4 animals; type: functional; conditions: route intravenous
Outline: (§4)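 Tumor fragments of A2780, A2780/Dx or HT29/Mx grafted sc in both flanks of Swiss athymic nude mice, 4–5 mice per group. Drug given iv once weekly on 3 days: days 4, 11, 18 (A2780, HT29/Mx) or days 7, 14, 21 (A2780/Dx). Dosing started at mean tumor volume 80–100 mm3. Toxic deaths recorded as deaths/total mice.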

[20] = test system: Mus musculus; test: Toxic deaths at dose of 6.7 mg/kg (i.v.) to nude mice bearing sc Human A2780/Dx tumor Xenografts tested in 5 animals; type: functional; conditions: route intravenous; outline: as §4
[21] = test system: Mus musculus; test: Tumor volume inhibition administered iv at a dose of 10 mg/kg to nude mice bearing sc Human ovarian carcinoma Xenografts; type: functional
Outline: (§5)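 Swiss nude athymic mice carrying tumor fragments grafted sc in both flanks, 4–5 mice (8–10 tumors) per group. Tumor lines kept by sc passage. Dosing iv once weekly for 3 doses, starting at mean tumor volume ca. 80–100 mm3 (A2780, HT29/Mx: days 4, 11, 18; A2780/Dx: days 7, 14, 21). Diameters measured twice weekly; TV = d²×D/2. %TVI treated vs control assessed 3–10 days after last dose.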

[22] = test system: Mus musculus; test: Tumor volume inhibition administered iv at a dose of 6.7 mg/kg to nude mice bearing sc Human A2780/Dx Xenografts; type: functional, A2780 ADR; outline: as §5
[23] = test system: Mus musculus; test: Tumor volume inhibition administered iv at a dose of 14 mg/kg to nude mice bearing sc Human HT-29/Mx Xenografts; type: functional; outline: as §5
[24] = test system: Mus musculus; test: Tumor volume inhibition administered iv at a dose of 20 mg/kg to nude mice bearing sc Human colon carcinoma Xenografts; type: functional; outline: as §5
[25] = test system: Mus musculus; test: Tumor volume inhibition administered iv at a dose of 6.7 mg/kg to nude mice bearing sc Human A2780 Xenografts; type: functional; outline: as §5
[26] = test system: Mus musculus; test: Antileukemic activity expressed as number of toxic deaths/total number of mice at dose 22.5 mg/kg tested in 6 animals; type: functional
[27] = test system: Mus musculus; test: Antileukemic activity expressed as number of toxic deaths/total number of mice at dose 35.0 mg/kg tested in 6 animals; type: functional
[28] = test system: PC-3; test: In vitro Cytotoxic activity of compound in comparison with reference compounds in human cell line PC3; type: functional, cell-based
Outline: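 Monolayer lines were used: A2780, A2780/Dx, DU145 and PC3 in RPMI 1640, LoVo and LoVo/Dx in Ham's F-12, and HT29 and HT29/Mx in McCoy's 5A, each with 10% FBS. Drug exposure was 72 h. […] Resistance index = IC50 in resistant / IC50 in sensitive line.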

[29] = test system: Mus musculus; test: In vivo antileukemic activity towards P388 Murine Leukemia at a dose of 20.0 mg/kg; type: functional
[30] = test system: HT-29; test: Percent inhibition at G2/M phase of cell cycle at a dose of 100n g/mL after 72 hours of induction in HT-29/Mx cell line; type: functional, Homo sapiens; outline: as §2

With `CN(C)CCNc1ccc2ncnc3c2c1C(=O)c1c(O)ccc(O)c1-3` the Survival [1] was 20%, the Inhibition [2] was 25% and the inhibition at 0.02 µg/mL [3] was 58%. For the same compound, the Inhibition [4] was 17%, the Survival [5] was 12% and the viability at 0.01 µg/mL [6] was 100%. It also gave an Inhibition [7] of 57%, an Inhibition [8] of 21% and an IC50 [9] of 1.29 nM. It also gave a Body weight change [10] of 1.05 BWC, an LTS [11] of 0 and an LTS [12] of 0. The LTS [13] was 0, the “T/C (ratio of treated to control)” value [14] was 172% and 196% and the LTS [15] was 0. For the same compound, the “T/C (ratio of treated to control)” value [16] was 215%, the “T/C (ratio of treated to control)” value [17] was -110% and the “T/C (ratio of treated to control)” value [18] was 147% and 167%. For the same compound, the Toxic deaths [19] was 0, the Toxic deaths [20] was 0 and the TVI [21] was 62% and 80%. For the same compound, the TVI [22] was 46%, the TVI [23] was 7% and the TVI [24] was 22%. The TVI [25] was 32%, the Toxic deaths [26] was 1 and the Toxic deaths [27] was 5. The IC50 [28] was 11.6 nM, the “T/C (ratio of treated to control)” value [29] was 205% and 207% and the Inhibition [30] was 58%.
